# In article PMC7919753 (ACS chemical biology, 2020):
# Where “and” joins values, the source holds several entries; their conditions need not be identical. Equal values may be shown once. Read-outs that look alike come from different tables or passages of the source.
# How the values were obtained:
# Panc198 (Pa20C) = experiment: PDAC 3-D spheroid model, Panc198; assay type: cell-based, human; conditions: Panc198 PDAC spheroids, concentration-dependent
# Outline: (§1)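 TdTomato-transduced PDAC cells, kept under 10 passages, were seeded at 1,000 cells/well in ultralow-adherence plates. Medium held 3% reduced-growth-factor Matrigel and 5% FBS. Spheroids were treated on days 4 and 8, and red fluorescence was read on day 12. Percent viability was taken versus media control (mean ± s.d., n = 3). Relative IC50 came from a four-parameter logistic fit by non-linear least squares.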
# GBM43 spheroids [1] = experiment: 3-D spheroid viability assay, GBM43; assay type: cell-based, human; conditions: for activity in spheroids (in words): concentration-dependent
# Panc10.05 (Pa16C) = experiment: PDAC 3-D spheroid model, Panc10.05; assay type: cell-based; conditions: Homo sapiens, Panc1005, read-out: IC50 (cell viability)
# Outline: as §1
# [2] = Stability in buffer by HPLC; assay type: physicochemical
# astrocytes = experiment: Astrocyte monolayer cell proliferation assay; assay type: cell-based, human; conditions: 2-D monolayer assay, up to 100 μM, 3 days
# Outline: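 Primary human fetal astrocytes were seeded at 8 × 10³/well in DMEM with 10% FBS and 1% penicillin/streptomycin. They were incubated 3 days with DMSO or test compound. MTS reagent was then added and incubated 1 h at 37 °C, and absorbance was read at 490 nm. Run in triplicate.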
# RACK1 [3] = target: T1, RACK1 (Homo sapiens, UniProt P63244); experiment: Thermal proteome profiling in GBM43 cells; assay type: binding; conditions: 10 μM, six temperatures 37-60 °C, cutoff ΔTm ≥ 3 °C
# Outline: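 GBM43 cells in PBS with protease inhibitors were treated 1 h at 37 °C with 10 µM test compound or DMSO. Fractions of 5 × 10⁶ cells were heated 3 min at 37, 40, 45, 50, 55 or 60 °C, then freeze-thaw lysed and spun at 100,000 × g. Soluble proteins were trypsin-digested and quantified by label-free LC-MS/MS. iBAQ-based melting curves gave ΔTm (treatment − vehicle), with a ≥3.0 cutoff.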
# GAPDH = GAPDH (Homo sapiens, UniProt P04406); experiment: Cellular thermal shift assay; assay type: binding; conditions: GBM43 cells, concentration-dependent, heated to 45 °C
# GAPDH, sequence (P04406 whole entry): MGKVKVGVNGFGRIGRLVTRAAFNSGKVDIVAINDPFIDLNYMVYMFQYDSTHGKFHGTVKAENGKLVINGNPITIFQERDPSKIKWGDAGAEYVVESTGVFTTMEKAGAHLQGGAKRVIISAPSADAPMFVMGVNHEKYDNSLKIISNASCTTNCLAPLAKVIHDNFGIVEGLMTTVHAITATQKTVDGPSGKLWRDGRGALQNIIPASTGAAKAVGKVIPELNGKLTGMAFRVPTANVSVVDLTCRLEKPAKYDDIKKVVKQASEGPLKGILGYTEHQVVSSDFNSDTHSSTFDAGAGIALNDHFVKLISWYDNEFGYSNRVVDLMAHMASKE
# Outline: (§2)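 GBM43 cells were exposed to varying concentrations of test compound, then heated to 45 °C. Protein remaining soluble was detected with target-specific antibodies. GAPDH was probed as a control for non-specific binding.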
# CD34+ progenitor cells = experiment: Colony-forming unit; assay type: cell-based, human; conditions: colony formation assay, up to 100 μM, day 14
# Outline: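 Purified human umbilical cord blood CD34+ cells were incubated with test compound. They were plated with compound at 2 × 10³ cells per 35 mm dish in MethoCult H4434. Clonogenic progenitor colonies were counted by light microscopy on day 14 after exposure. IC50 came from dose-response curves.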
# Pa02C = experiment: PDAC 3-D spheroid model, Pa02C; assay type: cell-based, human; conditions: Pa02C PDAC spheroids, concentration-dependent
# Outline: as §1
# [4] = system: brain microvascular endothelial cells (BMECs); experiment: Effect on brain microvascular endothelial cells, 48 h exposure; assay type: cell-based; conditions: Endothelial cell, read-out: IC50 (effect on BMECs)
# [5] = system: brain microvascular endothelial cells (BMECs); experiment: Matrigel-based tube formation assay; conditions: Endothelial cell, 8 h, read-out: IC50 (tube formation)
# Outline: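 Primary brain microvascular endothelial cells, 15,000 per well in EGM-2, were seeded on Matrigel pre-solidified 20 min at 37 °C. Test compound was added in DMSO. Tubes were observed every 2 h by brightfield and imaged at 8 h. Total tubule length from six images per treatment was normalised to DMSO. Treatments were compared to DMSO by one-way ANOVA with Dunnett's test.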
# GBM10 spheroids = experiment: 3-D spheroid viability assay, GBM10; assay type: cell-based, human; conditions: for activity in spheroids (in words): concentration-dependent
# SJ-GBM2 spheroids = experiment: 3-D spheroid viability assay, SJ-GBM2; assay type: cell-based, human; conditions: for activity in spheroids (in words): concentration-dependent
# GBM43 spheroids [6] = conditions: read-out: IC50 (cell viability); GBM43, standard-of-care comparison; cited from earlier work
# RACK1 [7] = target: T1, RACK1; experiment: Cellular thermal shift assay; assay type: binding; conditions: GBM43 cells, concentration-dependent, 6 h treatment, heated to 45 °C, vs DMSO
# Outline: as §2
smiles,measurement,setting,value
"COc1cc2c(cc1NC(=O)C1CCC(=O)N1S(=O)(=O)c1ccc(C)cc1)oc1ccccc12 (stereo not shown) [Compound 1, N-(2-Methoxydibenzo[b,d]furan-3-yl)-5-oxo-1-tosylpyrrolidine-2-carboxamide]",activity in spheroid model,Panc198 (Pa20C),no activity
same,inhibition of cell viability,"GBM43 spheroids [1]; GBM43 spheroids, single concentration 25 μM",90%
same,IC50,"GBM43 spheroids [1]; Homo sapiens, 120 h, read-out: IC50 (cell viability)",3.7 ± 0.1 µM
same,IC50,Panc10.05 (Pa16C),26 ± 5.9 µM
same,stability following incubation in buffer,[2],stable
same,effect on cell viability of astrocytes,astrocytes,no effect
same,thermal shift of RACK1 (ΔTm),RACK1 [3],significant thermal shift
same,GAPDH abundance after heating (CETSA),GAPDH,no difference in protein abundance
same,effect on cell viability of CD34+ cells,CD34+ progenitor cells,no effect
same,activity in spheroid model,Pa02C,no activity
same,IC50,[4],3.5 µM
same,IC50,[5],~0.1 µM
"COc1cc2c(cc1NC(=O)C1CCC(=O)N1S(=O)(=O)c1ccc(C)cc1)oc1ccc(Cl)cc12 (stereo not shown) [Compound 26, N-(8-Chloro-2-methoxydibenzo[b,d]furan-3-yl)-5-oxo-1-tosylpyrrolidine-2-carboxamide]",activity in spheroids (in words),GBM43 spheroids [1]; GBM43 spheroids,no activity
same,activity in spheroids (in words),GBM10 spheroids,no activity
same,activity in spheroids (in words),SJ-GBM2 spheroids,no activity
"COc1cc2c(cc1NC(=O)C1CCC(=O)N1S(=O)(=O)c1ccc(C)cc1)oc1cc(Cl)ccc12 (stereo not shown) [Compound 27, N-(7-Chloro-2-methoxydibenzo[b,d]furan-3-yl)-5-oxo-1-tosylpyrrolidine-2-carboxamide]",activity in spheroids (in words),GBM43 spheroids [1]; GBM43 spheroids,no activity
same,activity in spheroids (in words),GBM10 spheroids,no activity
same,activity in spheroids (in words),SJ-GBM2 spheroids,no activity
Cn1nnc2c(C(N)=O)ncn2c1=O [temozolomide],IC50,GBM43 spheroids [6],244 µM and ~250 µM
"COc1cc2c(cc1NC(=O)C1CCC(=O)N1S(=O)(=O)c1ccc(C(F)(F)F)cc1)oc1ccccc12 (stereo not shown) [Compound 25, N-(2-Methoxydibenzo[b,d]furan-3-yl)-5-oxo-1-((4-(trifluoromethyl)phenyl)sulfonyl)pyrrolidine-2-carboxamide]",fold decrease in IC50 compared to 1,GBM43 spheroids [1]; GBM43 spheroids,~10 fold
same,fold decrease in IC50 compared to 1,GBM10 spheroids,~10 fold
same,fold decrease in IC50 compared to 1,SJ-GBM2 spheroids,~10 fold
"COc1cc2c(cc1NC(=O)C1CCC(=O)N1)oc1ccccc12 (stereo not shown) [Compound 24, N-(2-Methoxydibenzo[b,d]furan-3-yl)-5-oxopyrrolidine-2-carboxamide]",activity in spheroids (in words),GBM43 spheroids [1]; GBM43 spheroids,loss of activity
same,activity in spheroids (in words),GBM10 spheroids,loss of activity
"COc1cc2c(cc1NC(=O)C1CCC(=O)N1Cc1ccc(C)cc1)oc1ccccc12 (stereo not shown) [Compound 23, N-(2-Methoxydibenzo[b,d]furan-3-yl)-1-(4-methylbenzyl)-5-oxopyrrolidine-2-carboxamide]",activity in spheroids (in words),GBM43 spheroids [1]; GBM43 spheroids,loss of activity
same,activity in spheroids (in words),GBM10 spheroids,loss of activity
"COc1cc2c(cc1NC(=O)C1CCCN1S(=O)(=O)c1ccc(C)cc1)oc1ccccc12 (stereo not shown) [Compound 22, N-(2-Methoxydibenzo[b,d]furan-3-yl)-1-tosylpyrrolidine-2-carboxamide]",activity in spheroids (in words),GBM43 spheroids [1]; GBM43 spheroids,loss of activity
same,activity in spheroids (in words),GBM10 spheroids,loss of activity
same,RACK1 abundance after heating (CETSA),RACK1 [7],did not affect protein abundance
"O=NN(CCCl)C(=O)NC1CCCCC1 [CCNU, lomustine, reference compound]",inhibition of cell viability,"GBM43 spheroids [1]; GBM43 spheroids, at 100 μM",about 50%
same,inhibition of cell viability,GBM10 spheroids; at 100 μM,about 50%
